# Source: PubChem BioAssay
# Only some compounds are listed: those with a hit (about 4.3% of all), similar ones and a draw of the others.
# UBC13 inh: UBC13 polyubiquitin chain formation inhibitors, primary screen, biochemical, TR-FRET, uHTS. Ubiquitin-conjugating enzyme E2 N (Homo sapiens), P61088. inhibition, % at 20 µM. 330,000 compounds, 0.47% hits. AID 485273, 2010; in the data active = inhibition above about 45%, passing the limit was not always enough; inconclusive = no clear call, values can overlap the other calls
# PREPL inh: PREPL enzyme inhibitors, primary screen, biochemical, fluorescence polarization; Prolyl endopeptidase-like (Homo sapiens), Q4J6C6; recombinant PREPL, fluorescence polarization activity-based probe; inhibition, % at 5.96 µM; 320,000 compounds, 0.68% hits; AID 2751, 2010
# Rin1-Abl PPI inh: inhibitors of Rin1-Abl protein binding, primary screen, biochemical, TR-FRET | inhibition, % at 7.35 µM | Tyrosine-protein kinase ABL1 (Homo sapiens) + Ras and Rab interactor 1 (Homo sapiens), … | AID 588664, 2011 | 360,000 compounds, 0.4% hits; in the data active = inhibition above about 5%, passing the limit was not always enough
# ALR inh: inhibitors of human ALR sulfhydryl oxidase, primary screen, biochemical, H2O2 detection, HRP-luminol luminescence, single point; FAD-linked sulfhydryl oxidase ALR (Homo sapiens), P55789; 290,000 compounds, 3.8% hits; purified ALR, DTT oxidation; inhibition, % (test concentration not listed);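 active = mean replicate inhibition above about 79%, with every replicate also reaching it, limit read from the data; inconclusive = only one of the two criteria met; inactive = mean below limit and not every replicate reaching it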
# RBBP9 inhibitor: human RBBP9 inhibitors, primary screen, biochemical, fluorescence polarization, FP-Rh probe, HTS; Serine hydrolase RBBP9 (Homo sapiens), O75884; recombinant RBBP9; inhibition, % at 7.94 µM; 220,000 compounds, 0.2% hits; AID 1515, 2009;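 active = inhibition above the campaign mean of all tested compounds plus 3 SD, cut at about 14% in these data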
#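 system = RBBP9 protein | input = RBBP9 at 2.5 µM in dispensed solution, before mixing | measured by = fluorescence polarization (mP), excitation 525 nm, emission 598 nm | incubation = enzyme-compound preincubation 30 min, then probe labeling 45 min, 25 °C | buffer or medium = Tris-NaCl-Pluronic buffer, pH 8.0 | compound = single dose 7.94 µM | also added = FP-Rh probe, 375 nM dispensing solution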
# SUMO HTRF inh: inhibitors of in vitro SUMOylation cascade, primary screen, biochemical, HTRF, uHTS; SUMO-conjugating enzyme UBC9 (Homo sapiens), P63279; HTRF SUMOylation assay, SAE1/SAE2 + UBC9; inhibition, % at 35 µM; 290,000 compounds, 0.36% hits; AID 2006, 2009; in the data active = inhibition above about 50%, passing the limit was not always enough; inconclusive = no clear call, values can overlap the other calls
# PREPL confirm: human PREPL enzyme inhibitors, confirmation, biochemical, fluorescence polarization; shares compounds with PREPL inh; recombinant PREPL, fluorescence polarization activity probe; inhibition, % at 5.96 µM; 2,000 compounds, 67% hits; AID 2803, 2010
# Casp3 UBC13 ctr: CASP3 inhibitor validation, counterassay for project on UBE2N polyubiquitination blockers, biochemical, one dose. shares compounds with UBC13 inh. Recombinant caspase-3, Caspase-Glo 3/7 luminescence, 60 min. inhibition, % at 20 µM. 1,400 compounds, 4% hits. AID 488856, 2010;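 active = mean inhibition across replicates above about 26%, limit read from the data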
# UBC13 conf: UBC13 polyubiquitination inhibitors, single-point retest, confirmation, biochemical, TR-FRET, single concentration; shares compounds with UBC13 inh; inhibition, % at 10 µM; 1,400 compounds, 68% hits; AID 488859, 2010; in the data active = inhibition above about 45%; inconclusive = no clear call, values can overlap the other calls
# Rin1 Abl conf: Rin1-Abl binding inhibitor retest, confirmation, biochemical, TR-FRET; shares compounds with Rin1-Abl PPI inh; purified proteins; inhibition, % at 7.35 µM; 1,300 compounds, 49% hits; in the data active = inhibition above about 6.5%
# GFP quench: GFP fluorescence inhibitors and quenchers, artefact control for Rin1-Abl interaction inhibitor project, biochemical; 1,300 compounds, 8.5% hits; shares compounds with Rin1-Abl PPI inh; AID 602125, 2011; inhibition, % at 6.75 µM; inhibitors/quenchers counterscreen; in the data active = inhibition above about 6.5%;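 note: ABL1-eGFP fusion protein alone without its partner RIN1-SBP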
# A number is an active result; i = inactive; ? = inconclusive; nt = no result shown. Cut-off read from the data, not from the text of the source, unless noted: active = inhibition above about 43%; inactive = the rest.
SMILES,UBC13 inh,PREPL inh,Rin1-Abl PPI inh,ALR inh,RBBP9 inhibitor,SUMO HTRF inh,PREPL confirm,Casp3 UBC13 ctr,UBC13 conf,others
Cc1ccc(Nc2nc(NCCO)c3ccccc3n2)cc1C,52,56,i,i,nt,i,50,i,82,
CCN(CC)c1ccc(/C=N/NC(=O)c2ccc3c(c2)OCCO3)cc1,i,nt,i,nt,nt,i,nt,nt,nt,
CN(CC(=O)Nc1cccc(F)c1)C(=O)/C=C/c1ccc(S(=O)(=O)N2CCCCCC2)cc1,nt,nt,i,nt,nt,nt,nt,nt,nt,
C/C(N)=C(/C#N)C(=O)CSc1nc(-c2ccccc2)c(-c2ccccc2)o1,i,i,i,i,nt,i,nt,nt,nt,
O=C(COc1ccccc1C(=O)N/N=C\c1ccc(O)c(O)c1)N/N=C/c1ccc(O)c(O)c1,i,83,28,99,i,?,i,nt,nt,Rin1 Abl conf=38;GFP quench=12
Cc1nc2ccccc2c(=O)n1NC(=O)c1ccccc1Br,i,i,i,i,nt,i,nt,nt,nt,
CC1CC(C)(C)CC2(C1)NC(=O)N(CC(=O)Nc1ccc3[nH]c(=O)[nH]c3c1)C2=O (centres undefined),77,49,i,i,nt,nt,i,i,i,
CN1CCN(CCCN2c3ccccc3Sc3ccc(Cl)cc32)CC1,97,63,i,99,i,i,55,i,99,
C=Cc1ccc(Cn2c(=O)n(C)c(=O)c3sccc32)cc1,i,i,i,i,nt,i,nt,nt,nt,
Cc1ccc(Cc2c(C)nc3nc(SCC(=O)NCCCN4CCCCCC4)nn3c2C)cc1,103,53,nt,i,nt,i,i,i,101,
CC(=O)Nc1cccc(Nc2cc(C)nn2C)c1,nt,nt,i,nt,nt,nt,nt,nt,nt,
Cc1ccccc1CC1(CO)CCCN(C(=O)c2ccc3ncccc3c2)C1 (centres undefined),i,i,i,i,i,i,nt,nt,nt,
Cn1cc2cc([N+](=O)[O-])ccc2n1,i,i,i,i,i,i,nt,nt,nt,
CCOc1ccccc1NS(=O)(=O)c1cn(C)nc1C,i,i,i,i,i,i,nt,nt,nt,
COc1ccc(S(=O)(=O)N2CCN(c3ccc4nnc(-c5ccc(F)cc5)n4n3)CC2)cc1,46,i,i,i,i,i,nt,i,i,
C#CCOCCOCCOCCNc1nc(N2CCN(C(=O)CCCCCCCCCCNC(=O)Cn3cc(CCCCCN)nn3)CC2)nc(N2CCN(C(=O)CCCCCCCCCCNC(=O)[C@H]([C@@H](C)CC)n3cc(CCCCN=C(N)N)nn3)CC2)n1,121,68,15,i,nt,nt,62,i,124,
COc1ccccc1CNC(=O)c1ccc2c(=O)n(CCCN3CCCC3=O)c(=S)[nH]c2c1,46,i,i,i,i,i,nt,i,i,
CC1CCC(C(C)C)C(OC(=O)Cn2c(-c3ccc(Br)cc3)[n+](C)c3ccccc32)C1 (centres undefined),55,49,i,i,i,i,44,i,78,
COC(=O)[C@@H](NC(=O)c1ccc2c(c1)S(=O)(=O)c1ccccc1C2=O)C(C)C,i,i,i,nt,nt,i,nt,nt,nt,
CC(=O)OCCNc1cc(SC(C)C)c2nonc2c1[N+](=O)[O-],i,i,i,i,i,i,nt,nt,nt,
CC(C)C[C@@H]1CN=C(N)N1C[C@@H]1CCCN1C[C@H](C)N1C[C@@H](Cc2ccccc2)N(CCc2ccc(Cl)c(Cl)c2)C1=N,76,45,i,i,nt,nt,i,i,71,
Cc1ccc2c(c1)N(CC(=O)NC1CCC(C)CC1)C(=O)c1cccnc1O2 (centres undefined),i,i,i,i,nt,i,nt,nt,nt,
Cc1cc2c(N)cccc2nn1,i,68,12,i,i,i,i,nt,nt,Rin1 Abl conf=i;GFP quench=i
CN(C)[C@H]1CCN([C@@H]2CS(=O)(=O)N[C@H]2COCc2ccccc2)C1,nt,nt,i,nt,nt,nt,nt,nt,nt,
CCc1nnc(NC(=O)CSc2nnc(Cc3cc(=O)[nH]c(=O)[nH]3)n2-c2ccc(OC)cc2)s1,i,i,i,i,i,i,nt,nt,nt,
SMILES,UBC13 inh,PREPL inh,Rin1-Abl PPI inh,ALR inh,RBBP9 inhibitor,SUMO HTRF inh,PREPL confirm,Casp3 UBC13 ctr,UBC13 conf,others
CC(C)C[C@@H]1CN=C(N)N1C[C@@H]1CCCN1C[C@H](C)N1C[C@@H](Cc2ccccc2)N(CCCC2CCCC2)C1=N,61,52,i,i,nt,nt,i,i,64,
OCC[C@@H]1C[C@H](O)[C@@H](O)[C@]2(OCc3cc(Cl)ccc32)O1,nt,nt,i,nt,nt,nt,nt,nt,nt,
CC(Nc1ccc(F)cc1F)C(=O)NC(=O)NC1CCCCC1 (centres undefined),i,i,i,i,i,i,nt,nt,nt,
Cc1cccc(C(=O)NCCN2CCN(c3ccccc3)CC2)c1,i,i,i,nt,i,i,nt,nt,nt,
Oc1c(CN2CCOCC2)cc(COCc2ccccc2)c2cccnc12,nt,56,11,i,i,i,65,nt,nt,Rin1 Abl conf=i;GFP quench=i
CCN(CC)c1nc2c3c(nc4c(c3c1C#N)CC(=O)N4c1ccc(Cl)cc1)NC(C)=N2,i,66,15,i,i,i,65,nt,nt,Rin1 Abl conf=14;GFP quench=i
O=C(CN(c1ccccc1)S(=O)(=O)c1ccccc1)Nc1ccccc1C(=O)NCc1ccco1,i,i,i,i,i,i,nt,nt,nt,
C[C@H]1CNC(=O)c2c(C(=O)N[C@@H](Cc3c[nH]c4ccccc34)C(=O)OC(C)(C)C)ncn21,nt,nt,i,nt,nt,nt,nt,nt,nt,
Nc1cc2nsnc2cc1Br,i,46,10,i,i,100,i,nt,nt,Rin1 Abl conf=26;GFP quench=9.5
C=C1c2cccc(O)c2C(O)=C2C(=O)[C@]3(O)C(O)=C(C(N)=O)C(=O)[C@@H](N(C)C)[C@@H]3[C@@H](O)[C@H]12,i,80,23,i,37,93,i,nt,nt,Rin1 Abl conf=17;GFP quench=12
CC[C@@H](C)[C@@H]1CN([C@@H](CN2CCC[C@H]2CN2C(N)=NC[C@@H]2Cc2ccccc2)C(C)C)C(=N)N1CCCC1CCCC1,72,56,i,i,nt,nt,50,i,76,
